# Experimental data from different studies.
# Compare with care: the assays were run in different laboratories.
# Target: Serine/threonine-protein kinase DCLK2 (DCLK2, Homo sapiens, UniProt Q8N568)
# Sequence (Q8N568 1-766, as in one of the studies): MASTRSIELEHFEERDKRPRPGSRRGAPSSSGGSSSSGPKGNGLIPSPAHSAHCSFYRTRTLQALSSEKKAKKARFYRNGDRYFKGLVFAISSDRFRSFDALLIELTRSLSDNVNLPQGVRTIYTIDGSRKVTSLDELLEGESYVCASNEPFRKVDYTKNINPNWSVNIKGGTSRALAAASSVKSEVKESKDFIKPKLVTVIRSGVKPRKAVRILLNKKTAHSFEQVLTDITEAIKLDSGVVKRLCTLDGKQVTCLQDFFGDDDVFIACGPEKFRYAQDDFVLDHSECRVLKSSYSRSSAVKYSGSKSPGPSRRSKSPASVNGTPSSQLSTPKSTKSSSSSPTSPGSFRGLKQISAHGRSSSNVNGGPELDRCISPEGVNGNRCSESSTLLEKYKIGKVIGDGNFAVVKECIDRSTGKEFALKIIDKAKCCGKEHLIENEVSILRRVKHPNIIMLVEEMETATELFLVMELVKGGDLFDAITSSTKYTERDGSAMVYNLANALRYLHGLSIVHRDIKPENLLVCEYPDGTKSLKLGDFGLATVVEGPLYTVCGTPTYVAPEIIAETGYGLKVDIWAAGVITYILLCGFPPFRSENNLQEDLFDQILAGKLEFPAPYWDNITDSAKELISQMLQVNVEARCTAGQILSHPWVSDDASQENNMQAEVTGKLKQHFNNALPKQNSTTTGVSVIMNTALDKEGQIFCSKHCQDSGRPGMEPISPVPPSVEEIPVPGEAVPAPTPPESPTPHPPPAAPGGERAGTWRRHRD
SMILES,effect on,method,concentration,remaining binding [%]
FC(F)(F)Oc1cccc(-c2cnc3ccc(-c4ccncc4)nn23)c1,cell-free assay,competition with immobilised ligand,5 µM,100
CCN1CCN(Cc2ccc(C(=O)Nc3ccc(C)c(Oc4ccc5c(c4)CC(=O)N5)c3)cc2C(F)(F)F)CC1,binding,competition with immobilised ligand,1 µM,92
CN(C)c1ncc(F)c(-c2cnn3ncccc23)n1,binding,,1 µM,96
O=C(c1ccc(Nc2ncc(Cl)c(-c3cc4ccccc4s3)n2)cc1)N1CCC(N2CCCC2)CC1,binding,competition with immobilised ligand,1 µM,90
CCC(=O)N[C@H]1CC[C@@H](C(=O)N(C)c2ccc(-c3nc4ccccc4o3)cc2)C1,cell-free assay,competition with immobilised ligand,1 µM,98
c1cnn2ncc(-c3ccnc(N4CCC45COC5)n3)c2c1,binding,,1 µM,78
NS(=O)(=O)c1cc(NC(=O)Cc2ccccc2)ccc1Oc1cccc(Cl)c1,cell-free assay,competition with immobilised ligand,1 µM,99
Nc1ncc2c(n1)-c1c([nH]c3ccc(C#CC4CC4)cc13)CCCC2,binding,competition with immobilised ligand,1 µM,89
CCOC(=O)c1cc2cc(-c3cc(C(=O)NCc4ccc(C(=O)O)cc4)nn3C)ccc2[nH]1,cell-free assay,competition with immobilised ligand,0.1 µM,100
CNC(=O)[C@@H]1CC[C@@H](n2c(-c3ccc4cnccc4c3)nc3ccc(C(=O)NCc4cccc(C(N)=O)c4)cc32)C1,binding,competition with immobilised ligand,1 µM,100
CNCc1ccccc1-c1csc([C@H](C)Nc2nc(C)nc3cc(OC)c(OC)cc23)c1,cell-free assay,competition with immobilised ligand,1 µM,100
F[C@@H]1CCN(c2nccc(-c3cnn4ncccc34)n2)C1,binding,,1 µM,88
Cc1cnc(Nc2ccc(C(=O)N3CCC(N4CCCC4)CC3)cc2)nc1-c1cc2ccccc2s1,binding,competition with immobilised ligand,1 µM,100
O=C(NCC1CCOCC1)c1n[nH]cc1NC(=O)c1c(F)cccc1F,binding,competition with immobilised ligand,1 µM,100
CN(c1nccc(-c2cnn3ncccc23)n1)C1CC1,binding,,1 µM,100
C[C@@H](c1ccc(-n2cnc3c(N)ncnc32)cc1)N1CCc2nn(C)c(Cc3ccccc3)c2C1=O,binding,competition with immobilised ligand,0.1 µM,100
Cc1cc(-n2nc(Cc3cc(F)cc(C(F)(F)F)c3)nc2C)ccc1C(N)=O,cell-free assay,competition with immobilised ligand,1 µM,100
O=C(c1ccc(Nc2ncc(Cl)c(-c3ccc(Cl)s3)n2)cc1)N1CCC(N2CCCC2)CC1,binding,competition with immobilised ligand,1 µM,90
COc1cnc(Nc2cccc(S(N)(=O)=O)c2)nc1N1CCN(c2ccccc2)CC1,binding,competition with immobilised ligand,1 µM,92
